Test results as given in ChEMBL document CHEMBL1155263, “Anti-tumor and anti-angiogenic activity of novel hydantoin derivatives: Inhibition of VEGF secretion in liver metastatic osteosarcoma cells” (Bioorg Med Chem, 2009).
Active and inactive are the calls of the source. No cut-off for these calls is given here.

How the values were obtained:
SK-OV-3 = assay: Antiproliferative activity against human SKOV3 cells after 48 hrs; assay type: functional, cell-based
Method in brief: (§1)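 Cells seeded at 15,000/well and incubated overnight at 37 °C, then switched to medium containing compound in µg/mL concentrations. Incubation was 48 h at 37 °C, 5% CO2, then 2 h with WST-type TetraColor One. A450 gave % viability, reported as % inhibition of proliferation, mean of four replicates.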

OVSAHO = assay: Antiproliferative activity against human OVSAHO cells after 48 hrs; assay type: functional, cell-based; method in brief: as §1
LM8 = assay: Antiproliferative activity against mouse LM8 cells after 48 hrs; assay type: functional, cell-based; method in brief: as §1
LM8G7 [1] = assay: Antiproliferative activity against mouse LM8G7 cells after 48 hrs; assay type: functional, cell-based; method in brief: as §1
[2] = (§2) Antiproliferative activity against VEGF expressing mouse LM8G7 cells assessed as cell index every 10 mins by RT-CES method; assay type: functional, cell-based
Method in brief: (§3)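 LM8G7 seeded at 10,000 cells/well on electronic-sensing e-plates; about 24 h later, in log phase, medium with various compound concentrations or DMSO control was added. Impedance cell index was recorded every 10 min and plotted against time. IC50 was obtained by non-linear regression of concentration–response curves.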

LM8G7 [3] = assay: as §2; assay type: functional, cell-based; method in brief: as §3
Endothelial cell = assay: Antiangiogenic activity in mouse endothelial cells assessed as inhibition of tube formation at 50 uM after 18 hrs by microscopic analysis in presence of VEGF; assay type: functional, cell-based
Method in brief: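 UV♀2 mouse endothelial cells, 100 µL suspension at 4 × 10⁵ cells/mL, seeded onto Matrigel solidified 30 min at 37 °C, with or without compound (50 µM) and VEGF (2 ng/mL); DMSO 0.1% vehicle. After 18 h, reorganization of the sub-confluent monolayer into capillary-like tubes in 3-D Matrigel was photographed by light microscopy.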

[4] = Inhibition of VEGF secretion in mouse LM8G7 cells at 56 uM after 48 hrs by immunoassay; assay type: functional; conditions: LM8G7, 48 h
Method in brief: (§4)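 LM8G7 (1 × 10⁶ cells/well) in 6-well plates were incubated 24 h, then given serum-free medium with compound at 56, 102 or 204 µM for 48 h at 37 °C. Supernatant was centrifuged 5000 rpm, 5 min, 4 °C and protein measured by BCA. Mouse VEGF was quantified by sandwich ELISA against a recombinant VEGF standard (HRP detection, A450).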

[5] = Inhibition of VEGF secretion in mouse LM8G7 cells at 102 uM after 48 hrs by immunoassay; assay type: functional; conditions: LM8G7, 48 h; method in brief: as §4
[6] = Inhibition of VEGF secretion in mouse LM8G7 cells at 204 uM after 48 hrs by immunoassay; assay type: functional; conditions: LM8G7, 48 h; method in brief: as §4

Row | SMILES | Activity (SK-OV-3) | Activity (OVSAHO) | Activity (LM8) | Activity (LM8G7 [1]) | IC50 [2] | Activity (LM8G7 [3]) | inhibition (Endothelial cell) | inhibition at 56 µM [4] | inhibition at 102 µM [5] | inhibition at 204 µM [6]
1 | CS(=O)(=O)c1ccc(CN2C(=O)NC3(CC4CCC(C3)N4Cc3cccc(F)c3)C2=O)cc1 (stereo unspecified) | Active | Active | Active | Active | 102 µM | Dose-dependent effect | – | – | – | –
2 | CS(=O)(=O)c1ccc(CN2C(=O)NC3(CC4CCC(C3)N4Cc3ccc(F)c(F)c3)C2=O)cc1 (stereo unspecified) | Active | Active | Active | Active | 13 µM | Dose-dependent effect | Active | 23.8% | 46.7% | 63.9%
